Calls of active or inactive are those of the source. The rule behind the calls is not given here.
target: T1, Prostaglandin E2 receptor EP3 subtype (Homo sapiens, UniProt P43115); assay: Displacement of [3H]PGE2 from human EP3 receptor; details: not given
T1 sequence (P43115 whole entry): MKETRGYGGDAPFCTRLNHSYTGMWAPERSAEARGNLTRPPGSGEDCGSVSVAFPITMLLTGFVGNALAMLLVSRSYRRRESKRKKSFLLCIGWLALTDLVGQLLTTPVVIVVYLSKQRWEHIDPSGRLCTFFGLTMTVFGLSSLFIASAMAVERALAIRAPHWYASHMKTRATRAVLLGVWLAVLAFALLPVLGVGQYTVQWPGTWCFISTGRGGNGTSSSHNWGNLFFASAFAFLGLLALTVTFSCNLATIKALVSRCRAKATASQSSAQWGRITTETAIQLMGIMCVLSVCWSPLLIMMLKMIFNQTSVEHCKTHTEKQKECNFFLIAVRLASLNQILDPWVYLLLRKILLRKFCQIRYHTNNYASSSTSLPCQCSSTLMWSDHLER
Summary of the method: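 Displacement of [3H]-PGE2 from human EP3 receptor membrane preparations was run in buffer. IC50 values come from at least three experiments each.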

**Q.** With `CC12CCCC(/C=C/C(=O)NS(=O)(=O)c3cc(Cl)c(Cl)s3)=C1N(Cc1ccc(Cl)cc1Cl)C(=O)C2` (stereo unspecified) as the molecule, how does the IC50 read?
**A.** 2.3 nM

**Q.** For `CC12CCCC(/C=C/C(=O)NS(=O)(=O)c3cc(Cl)cc(Cl)c3)=C1N(Cc1ccc(F)c(F)c1)C(=O)C2` (stereo unspecified), which IC50 is on record?
**A.** 5.6 nM

**Q.** For `CC12CCCC(/C=C/C(=O)NS(=O)(=O)c3cc(Cl)c(Cl)s3)=C1N(Cc1cccc(F)c1)C(=O)C2` (stereo unspecified), which IC50 is on record?
**A.** 9.5 nM

**Q.** With `CC12CCCC(/C=C/C(=O)NS(=O)(=O)c3cc(F)cc(F)c3)=C1N(Cc1ccc(F)cc1)C(=O)C2` (stereo unspecified) as the molecule, how does the IC50 read?
**A.** 84.1 nM

**Q.** For `CC12CCCC(/C=C/C(=O)NS(=O)(=O)c3ccc(F)c(F)c3)=C1N(Cc1ccc(F)cc1)C(=O)C2` (stereo unspecified), which IC50 is on record?
**A.** 2.5 nM

**Q.** Which IC50 does the source give for `CC12CCCC(/C=C/C(=O)NS(=O)(=O)c3cccs3)=C1N(Cc1ccc(Cl)cc1Cl)C(=O)C2` (stereo unspecified) here?
**A.** 57.2 nM

**Q.** With `COc1cccc(CN2C(=O)CC3(C)CCCC(/C=C/C(=O)NS(=O)(=O)c4cc(F)cc(F)c4)=C23)c1` (stereo unspecified) as the molecule, how does the IC50 read?
**A.** 5.6 nM

target: T2, Prostaglandin E2 receptor EP3 subtype (Homo sapiens) (UniProt P43115); assay: Ratio of IC50 for human EP3 receptor in presence of 10% human serum to IC50 for human EP3 receptor in buffer; details: not given
T2 sequence (whole entry): T1 sequence (P43115 whole entry)
Summary of the method: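 Displacement of [3H]-PGE2 from human EP3 membrane preparations was run both with 10% human serum and in buffer alone. Fold-shift is IC50 with serum divided by IC50 in buffer.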

**Q.** With `CC12CCCC(/C=C/C(=O)NS(=O)(=O)c3cc(Cl)c(Cl)s3)=C1N(Cc1ccc(Cl)cc1Cl)C(=O)C2` (stereo unspecified) as the molecule, how does the fold change (FC) read?
**A.** 38.4

**Q.** Which fold change (FC) does the source give for `CC12CCCC(/C=C/C(=O)NS(=O)(=O)c3cc(Cl)cc(Cl)c3)=C1N(Cc1ccc(F)c(F)c1)C(=O)C2` (stereo unspecified) here?
**A.** 26.8

**Q.** For `CC12CCCC(/C=C/C(=O)NS(=O)(=O)c3cc(Cl)c(Cl)s3)=C1N(Cc1cccc(F)c1)C(=O)C2` (stereo unspecified), which fold change (FC) is on record?
**A.** 8.2

**Q.** With `CC12CCCC(/C=C/C(=O)NS(=O)(=O)c3cc(F)cc(F)c3)=C1N(Cc1ccc(F)cc1)C(=O)C2` (stereo unspecified) as the molecule, how does the fold change (FC) read?
**A.** 5.4

**Q.** Which fold change (FC) does the source give for `CC12CCCC(/C=C/C(=O)NS(=O)(=O)c3ccc(F)c(F)c3)=C1N(Cc1ccc(F)cc1)C(=O)C2` (stereo unspecified) here?
**A.** 15.9

**Q.** With `CC12CCCC(/C=C/C(=O)NS(=O)(=O)c3cccs3)=C1N(Cc1ccc(Cl)cc1Cl)C(=O)C2` (stereo unspecified) as the molecule, how does the fold change (FC) read?
**A.** 25.2

**Q.** With `COc1cccc(CN2C(=O)CC3(C)CCCC(/C=C/C(=O)NS(=O)(=O)c4cc(F)cc(F)c4)=C23)c1` (stereo unspecified) as the molecule, how does the fold change (FC) read?
**A.** 62.4

tested on: not listed separately; assay: Metabolic stability in rat liver microsomes after 30 mins; format: ADME, Microsome; details: read-out: Stability
Summary of the method: (§1)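 Compound was incubated 30 min with liver microsomes from each species. Percent parent remaining was measured by LC/MS/MS.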

**Q.** With `CC12CCCC(/C=C/C(=O)NS(=O)(=O)c3cc(Cl)c(Cl)s3)=C1N(Cc1ccc(Cl)cc1Cl)C(=O)C2` (stereo unspecified) as the molecule, how does the remaining at 0.5 h read?
**A.** 60%

**Q.** Which remaining at 0.5 h does the source give for `CC12CCCC(/C=C/C(=O)NS(=O)(=O)c3cc(Cl)cc(Cl)c3)=C1N(Cc1ccc(F)c(F)c1)C(=O)C2` (stereo unspecified) here?
**A.** 45%

**Q.** With `CC12CCCC(/C=C/C(=O)NS(=O)(=O)c3cc(Cl)c(Cl)s3)=C1N(Cc1cccc(F)c1)C(=O)C2` (stereo unspecified) as the molecule, how does the remaining at 0.5 h read?
**A.** 18%

**Q.** With `CC12CCCC(/C=C/C(=O)NS(=O)(=O)c3cccs3)=C1N(Cc1ccc(Cl)cc1Cl)C(=O)C2` (stereo unspecified) as the molecule, how does the remaining at 0.5 h read?
**A.** 79%

tested on: not listed separately; assay: Metabolic stability in human liver microsomes after 30 mins; format: ADME, Microsome; details: read-out: Stability; summary of the method: as §1

**Q.** With `CC12CCCC(/C=C/C(=O)NS(=O)(=O)c3cc(Cl)c(Cl)s3)=C1N(Cc1ccc(Cl)cc1Cl)C(=O)C2` (stereo unspecified) as the molecule, how does the remaining at 0.5 h read?
**A.** 58%

**Q.** With `CC12CCCC(/C=C/C(=O)NS(=O)(=O)c3cc(Cl)cc(Cl)c3)=C1N(Cc1ccc(F)c(F)c1)C(=O)C2` (stereo unspecified) as the molecule, how does the remaining at 0.5 h read?
**A.** 68%

**Q.** Which remaining at 0.5 h does the source give for `CC12CCCC(/C=C/C(=O)NS(=O)(=O)c3cc(Cl)c(Cl)s3)=C1N(Cc1cccc(F)c1)C(=O)C2` (stereo unspecified) here?
**A.** 67%

**Q.** With `CC12CCCC(/C=C/C(=O)NS(=O)(=O)c3cccs3)=C1N(Cc1ccc(Cl)cc1Cl)C(=O)C2` (stereo unspecified) as the molecule, how does the remaining at 0.5 h read?
**A.** 78%

target: Prostaglandin E2 receptor EP4 subtype (Homo sapiens, UniProt P35408); assay: Binding affinity to human EP4 receptor at 20 uM by radioligand binding assay; details: not given
Sequence (P35408 whole entry): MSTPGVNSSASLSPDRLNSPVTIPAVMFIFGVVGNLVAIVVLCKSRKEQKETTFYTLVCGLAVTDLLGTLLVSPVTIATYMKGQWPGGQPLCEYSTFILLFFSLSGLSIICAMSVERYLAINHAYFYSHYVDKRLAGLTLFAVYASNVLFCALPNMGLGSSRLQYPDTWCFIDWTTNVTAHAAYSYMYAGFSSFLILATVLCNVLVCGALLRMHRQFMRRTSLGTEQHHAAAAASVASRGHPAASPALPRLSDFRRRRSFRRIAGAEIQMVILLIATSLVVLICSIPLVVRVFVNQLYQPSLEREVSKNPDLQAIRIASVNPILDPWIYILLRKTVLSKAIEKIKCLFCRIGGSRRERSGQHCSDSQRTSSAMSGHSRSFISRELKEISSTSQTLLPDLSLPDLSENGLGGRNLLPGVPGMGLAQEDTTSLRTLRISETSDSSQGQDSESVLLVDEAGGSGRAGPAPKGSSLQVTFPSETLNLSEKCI

**Q.** For `CC12CCCC(/C=C/C(=O)NS(=O)(=O)c3cc(F)cc(F)c3)=C1N(Cc1ccc(F)cc1)C(=O)C2` (stereo unspecified), which Activity is on record?
**A.** inactive

species on record: Homo sapiens; assay: Selectivity of human EP1 receptor over human EP3 receptor; details: not given

**Q.** For `CC12CCCC(/C=C/C(=O)NS(=O)(=O)c3cc(F)cc(F)c3)=C1N(Cc1ccc(F)cc1)C(=O)C2` (stereo unspecified), which Selectivity ratio is on record?
**A.** > 1000

species on record: Homo sapiens; assay: Selectivity of human EP2 receptor over human EP3 receptor; details: not given

**Q.** For `CC12CCCC(/C=C/C(=O)NS(=O)(=O)c3cc(F)cc(F)c3)=C1N(Cc1ccc(F)cc1)C(=O)C2` (stereo unspecified), which Selectivity ratio is on record?
**A.** > 1000

species on record: Homo sapiens; assay: Selectivity of human EP4 receptor over human EP3 receptor; details: not given

**Q.** For `CC12CCCC(/C=C/C(=O)NS(=O)(=O)c3cc(F)cc(F)c3)=C1N(Cc1ccc(F)cc1)C(=O)C2` (stereo unspecified), which Selectivity ratio is on record?
**A.** > 1000

species on record: Homo sapiens; assay: Selectivity of human FP receptor over human EP3 receptor; details: not given

**Q.** For `CC12CCCC(/C=C/C(=O)NS(=O)(=O)c3cc(F)cc(F)c3)=C1N(Cc1ccc(F)cc1)C(=O)C2` (stereo unspecified), which Selectivity ratio is on record?
**A.** > 1000

target: T3, Prostaglandin E2 receptor EP1 subtype (Homo sapiens) (UniProt P34995); assay: Binding affinity to human EP1 receptor at 20 uM by radioligand binding assay; details: not given
T3 sequence (whole entry): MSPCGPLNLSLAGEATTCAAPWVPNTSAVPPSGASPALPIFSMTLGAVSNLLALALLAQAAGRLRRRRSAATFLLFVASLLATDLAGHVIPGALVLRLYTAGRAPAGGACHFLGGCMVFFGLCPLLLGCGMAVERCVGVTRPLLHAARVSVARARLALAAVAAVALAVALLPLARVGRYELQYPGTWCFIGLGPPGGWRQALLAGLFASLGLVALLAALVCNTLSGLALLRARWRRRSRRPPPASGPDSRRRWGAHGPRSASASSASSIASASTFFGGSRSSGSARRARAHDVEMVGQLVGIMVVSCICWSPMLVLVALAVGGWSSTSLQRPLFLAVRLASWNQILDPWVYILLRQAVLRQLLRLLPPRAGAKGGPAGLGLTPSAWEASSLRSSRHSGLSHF

**Q.** For `CC12CCCC(/C=C/C(=O)NS(=O)(=O)c3cc(F)cc(F)c3)=C1N(Cc1ccc(F)cc1)C(=O)C2` (stereo unspecified), which Activity is on record?
**A.** inactive

target: Prostaglandin E2 receptor EP2 subtype (Homo sapiens, UniProt P43116); assay: Binding affinity to human EP2 receptor at 20 uM by radioligand binding assay; details: not given
Sequence (P43116 whole entry): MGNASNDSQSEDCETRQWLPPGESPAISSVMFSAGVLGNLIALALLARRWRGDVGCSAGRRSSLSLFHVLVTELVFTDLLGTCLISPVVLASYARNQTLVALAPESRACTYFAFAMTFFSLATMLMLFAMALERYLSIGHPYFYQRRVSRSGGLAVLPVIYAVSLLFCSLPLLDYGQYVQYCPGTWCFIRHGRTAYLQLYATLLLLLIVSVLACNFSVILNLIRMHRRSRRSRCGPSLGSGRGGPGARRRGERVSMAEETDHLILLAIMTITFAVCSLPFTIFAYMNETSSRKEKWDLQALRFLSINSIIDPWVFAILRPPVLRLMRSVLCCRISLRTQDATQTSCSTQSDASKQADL

**Q.** For `CC12CCCC(/C=C/C(=O)NS(=O)(=O)c3cc(F)cc(F)c3)=C1N(Cc1ccc(F)cc1)C(=O)C2` (stereo unspecified), which Activity is on record?
**A.** inactive

target: Prostaglandin F2-alpha receptor (Homo sapiens, UniProt P43088); assay: Binding affinity to human FP receptor by radioligand binding assay; details: not given
Sequence (P43088 whole entry): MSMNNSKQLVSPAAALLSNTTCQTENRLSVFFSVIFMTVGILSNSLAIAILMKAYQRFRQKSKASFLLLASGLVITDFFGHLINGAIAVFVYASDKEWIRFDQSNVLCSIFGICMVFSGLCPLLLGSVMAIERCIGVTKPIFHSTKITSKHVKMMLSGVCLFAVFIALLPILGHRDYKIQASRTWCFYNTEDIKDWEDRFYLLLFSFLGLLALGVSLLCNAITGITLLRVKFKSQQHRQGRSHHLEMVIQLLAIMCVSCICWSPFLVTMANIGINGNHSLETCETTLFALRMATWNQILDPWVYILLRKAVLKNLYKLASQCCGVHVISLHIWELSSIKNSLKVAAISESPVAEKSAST

**Q.** Which IC50 does the source give for `CC12CCCC(/C=C/C(=O)NS(=O)(=O)c3cc(F)cc(F)c3)=C1N(Cc1ccc(F)cc1)C(=O)C2` (stereo unspecified) here?
**A.** 4200 nM

target: T1, Prostaglandin E2 receptor EP3 subtype; assay: Antagonist activity at human EP3 receptor expressed in CHO-K1 cells assessed as reversal of inhibition of forskolin-induced cAMP production; format: functional, cell-based; details: not given
Summary of the method: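 CHO-K1 cells stably expressing human EP3 were exposed to increasing test compound concentrations for 10 min at 37 °C, with 5 μM forskolin plus 5 nM PGE2 present. Read-out was the block of PGE2's inhibition of the forskolin-induced cAMP rise, giving IC50.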

**Q.** With `CC12CCCC(/C=C/C(=O)NS(=O)(=O)c3cc(Cl)cc(Cl)c3)=C1N(Cc1ccc(F)c(F)c1)C(=O)C2` (stereo unspecified) as the molecule, how does the IC50 read?
**A.** 3.2 nM

Reference: ChEMBL document CHEMBL1143334, “Peri-substituted hexahydro-indolones as novel, potent and selective human EP3 receptor antagonists” (Bioorg Med Chem Lett, 2009)
